# High-throughput results deposited in PubChem by Johns Hopkins Ion Channel Center.
# MrgX1 agonist: agonists of human MrgX1 receptor | MrgX1-HEK293 cells, Fluo-4 calcium fluorescence, agonist mode; stronger effect = higher value | B-score at 10 µM | Q96LB2 | 310,000 tested, 0.44% active;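 active = calcium response B-score plate-corrected fluorescence ratio at least 3 library SD, with starting fluorescence B-score inside 5 SD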
# Target sequence (Q96LB2 whole entry, looked up): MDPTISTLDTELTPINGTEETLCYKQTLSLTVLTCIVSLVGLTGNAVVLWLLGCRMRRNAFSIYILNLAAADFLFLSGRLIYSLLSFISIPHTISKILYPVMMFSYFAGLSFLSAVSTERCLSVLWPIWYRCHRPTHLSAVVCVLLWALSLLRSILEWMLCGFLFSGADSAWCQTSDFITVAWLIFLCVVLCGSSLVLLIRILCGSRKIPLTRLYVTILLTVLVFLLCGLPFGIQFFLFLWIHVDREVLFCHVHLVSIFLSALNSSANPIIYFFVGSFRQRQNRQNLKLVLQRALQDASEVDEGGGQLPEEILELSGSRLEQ
#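 Test system: HEK293 cells stably expressing human MrgX1 receptor; amount: 15,000 cells per well; doses: compound delivered in addition one of three; times: overnight plating before 1 h dye loading; detection: Fluo-4 NW calcium-flux fluorescence, kinetic read; read-out basis: B-scored fluorescence response ratio; controls: positive and negative controls per plate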
# MrgX1 antag: human MrgX1 receptor antagonism, primary screen. Q96LB2. MRGX1-HEK293 calcium flux, Fluo-4, BAM8-22 antagonism; stronger effect = lower value. B-score at 10 µM. 310,000 tested, 1.3% active;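 active = calcium-response B-score plate-corrected more than 3 library SD below zero, starting fluorescence within 5 deviations, no agonist response on first addition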;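 note: peak minus trough fluorescence over baseline after final BAM8-22 challenge near maximal dose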
# RGS4 act: RGS4 potentiation or activation. B-score at 10 µM. AID 463111. HEK293 M3R/inducible RGS4, carbachol calcium flux Fluo4; stronger effect = lower value. 310,000 tested, 0.92% active;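 active = B-score of the integrated calcium signal more than 4 SD below the library mean, with starting fluorescence not abnormally high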;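 note: negative B-score means reduced calcium response which marks RGS4 activation or potentiation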
#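 Detection: kinetic calcium fluorescence imaging with Fluo4-AM dye, 2 µM / Material: HEK293 cells with stable M3R and inducible RGS4 / Schedule: recording 10 s baseline at 1 Hz, 100 s post-agonist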
# RGS4 inh: inhibitors of human RGS4; P49798; HEK293 M3R/RGS4 inducible, Fluo-4 calcium flux; stronger effect = higher value; triggered by carbachol at its EC20; B-score at 10 µM; 310,000 tested, 0.45% active;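 active = B-score, a plate-corrected calcium signal, over three deviations above library mean, with baseline fluorescence within five deviations of library mean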;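 note: RGS4 expression induced by doxycycline in cells with stable M3 receptor; B-score is computed from the integrated fluorescence ratio over baseline after carbachol; higher B-score means a larger calcium signal and so more RGS4 inhibition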
# Target sequence (P49798 whole entry, looked up): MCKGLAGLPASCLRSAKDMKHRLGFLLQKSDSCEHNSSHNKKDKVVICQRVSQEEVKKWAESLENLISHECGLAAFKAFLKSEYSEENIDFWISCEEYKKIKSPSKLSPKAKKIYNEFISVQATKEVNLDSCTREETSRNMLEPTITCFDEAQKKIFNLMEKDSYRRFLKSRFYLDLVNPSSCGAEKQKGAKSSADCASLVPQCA
# MrgX1 allo act: human MrgX1 positive allosteric modulation, primary screen. Q96LB2. MrgX1-HEK293, Fluo-4 calcium flux, FDSS; stronger effect = higher value. B-score at 10 µM. 310,000 tested, 0.63% active;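 active = plate-corrected calcium response at least 3 library SD above typical, normal starting fluorescence, not activating the receptor alone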;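 note: compound read alongside a low EC10 to EC30 dose of BAM8-22 agonist; peak minus trough fluorescence over baseline measured at the second addition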
# MrgX1 allo conf: human MrgX1 positive allosteric modulation, re-confirmation; shares compounds with MrgX1 allo act; MrgX1-HEK293, Fluo-4 calcium fluorescence, FDSS; activation (ratio percentage), % at 10 µM; 1,200 tested, 13% active; AID 602413;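 active = ratio at least 3 SD above the weak peptide control, stable starting fluorescence, no direct agonism earlier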;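 note: compound followed by low BAM8-22 agonist challenge near EC20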
# HEK293 Ca flux: activity in parental HEK293 cells lacking MrgX1 | shares compounds with MrgX1 antag | Fluo-4 calcium fluorescence, FDSS | fluorescence ratio F(max-min)/F0 at 10 µM | 4,000 tested, 2% active | AID 624111;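 active = duplicate-averaged calcium fluorescence ratio at least three times the standard deviation of buffer wells, a nonspecific response in parental cells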
# HEK293 Ca counter: activity in parental HEK293 cells without MrgX1. shares compounds with MrgX1 antag. parental HEK293 calcium flux, Fluo-4 fluorescence ratio; stronger effect = higher value. fluorescence ratio F(max-min)/F0 at 10 µM. 4,000 tested, 0.4% active. AID 624114;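 active = calcium fluorescence ratio, averaged over duplicates, at least 3 SD of the buffer-well ratio, meaning a nonspecific response in receptor-free cells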;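 note: untransfected parental HEK293 lacking MrgX1 used as counterscreen for MrgX1 allosteric activators; fluorescence change taken during the second addition on a kinetic imager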
# HEK293 Ca cntr2: MrgX1 activator counter-screen hit in parental HEK293 cells | Fluo-4 calcium fluorescence (FDSS); stronger effect = higher value | 4,000 tested, 8.7% active | shares compounds with MrgX1 antag | AID 624115 | fluorescence ratio F(max-min)/F0 at 10 µM;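 active = calcium fluorescence ratio at least three times the spread of buffer wells, meaning a non-specific response in parental cells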
# Active calls of the source: *; i = inactive; / = not tested or not shown. In the library only some 3.5% were active in any assay of this set; here they are far more common.
SMILES,MrgX1 agonist,MrgX1 antag,RGS4 act,RGS4 inh,MrgX1 allo act,MrgX1 allo conf,HEK293 Ca flux,HEK293 Ca counter,HEK293 Ca cntr2
CCN(CC(=O)Nc1c(F)cccc1F)C(=O)CCSc1ccc(F)cc1,i,i,i,i,i,/,/,/,/
Cc1ccc(N(CC(=O)Nc2ccc(Br)c(C)c2)S(=O)(=O)c2c(C)[nH]c(=O)[nH]c2=O)cc1,i,i,i,i,8.3*,i,i,i,i
O=C(Nc1cccc(Cl)c1N1CCCC1)c1ccc([N+](=O)[O-])o1,i,i,i,i,i,/,/,/,/
Cc1ccc2c(c1)[C@H]1[C@H](CO2)[C@H](c2ccccc2)[C@]2(C)C(=O)Nc3cc(Cl)ccc3C(=O)N12,i,i,/,/,i,/,/,/,/
CCOc1ccccc1Nc1ccnc2cc(Cl)ccc12,i,i,i,i,11*,i,i,i,i
CC(C)[C@H](NC(=O)c1ccco1)C(=O)OCC(=O)c1ccc2c(c1)NC(=O)CO2,i,i,i,i,i,/,/,/,/
O=C(CSc1ccsc1[N+](=O)[O-])N1CCN(c2ccccn2)CC1,i,i,i,i,i,/,/,/,/
COC(=O)c1sc2nc(N3CCCCC3)c3c(c2c1N)CCCC3,i,i,i,i,6.9*,i,i,i,i
Cc1cccc(NC(=O)c2ccc3c(Cl)c4c(nc3c2)CCCC4)n1,i,i,i,i,20*,i,i,i,i
CCOC(=O)C1(Cc2cccc(F)c2)CCN(C(=O)c2cnc(C)cn2)CC1,i,i,i,i,i,/,/,/,/
Cc1ccncc1C(N)=O,i,i,i,i,8.1*,i,i,i,i
CCOC(=O)c1c(NC(=O)CN2CCOCC2)sc2c1CCCC2,i,i,i,i,7.1*,i,i,i,i
CN(C)S(=O)(=O)Oc1cccc(C(=O)Nc2ccc(Cl)cc2)c1,i,i,i,i,7.7*,i,i,i,i
O=C(CSc1ccc(-c2ccncc2)nn1)N1CCCC1,i,i,i,i,13*,i,i,i,i
C=CCNC(=S)NNC(=O)c1ccc(OCCC)cc1,i,i,i,i,i,/,/,/,/
Cc1cccc(CN2C(=O)CCSc3ccc(Cl)cc32)c1,i,i,i,i,i,/,/,/,/
COc1ccc(N2C(=O)C3CCCN3C2=O)cc1 (stereo not drawn),i,i,i,i,10*,i,i,i,i
CCN1/C(=C/C=C/C=C/c2sc3ccccc3[n+]2CC)Sc2ccccc21,i,i,i,i,i,/,/,/,/
COc1ccccc1NCc1nnc(-c2ccccc2)o1,i,i,i,i,i,/,/,/,/
O=C(Nc1nnc(-c2ccco2)o1)c1cccc(Cl)c1,i,i,i,i,7.5*,i,i,i,i
O=C(Nc1ccccc1)c1cn(CCBr)cn1,i,i,i,i,i,/,/,/,/
O=C(NC(=Nc1nc2ccccc2o1)NC(=O)c1ccccc1)c1ccccc1,i,i,i,i,i,/,/,/,/
COCc1ccc(C(=O)N2CCCC(C(=O)c3cccc(C(F)(F)F)c3)C2)o1 (stereo not drawn),i,i,i,i,32*,i,i,i,i
Cc1cc(F)ccc1S(=O)(=O)N1CCCOC1CNC(=O)C(=O)NCCCN1CCOCC1 (stereo not drawn),i,i,i,i,i,/,/,/,/
Cn1c(-c2sccc2OCc2ccc(Cl)cc2Cl)n[nH]c1=S,i,i,i,i,9.9*,i,i,i,i
SMILES,MrgX1 agonist,MrgX1 antag,RGS4 act,RGS4 inh,MrgX1 allo act,MrgX1 allo conf,HEK293 Ca flux,HEK293 Ca counter,HEK293 Ca cntr2
CCCc1c(C(=O)Nc2ccc(F)cc2F)cnn1-c1ccccc1,i,i,i,i,11*,i,i,i,i
COc1ccc2nc(Nc3ccc4c(c3)OCO4)sc2c1,i,i,i,i,i,/,/,/,/
O=S(=O)(Nc1nc2ccccc2s1)c1ccc(Br)s1,i,i,i,i,7.2*,i,i,i,i
CCC(c1nnnn1CCc1ccccc1)N1CCN(c2ccc(OC)cc2)CC1 (stereo not drawn),i,i,i,i,7.7*,i,i,i,i
Cc1cccc2cc(CN(C(=O)c3cnccn3)C3CCCCC3)c(Cl)nc12,i,i,i,i,20*,i,i,i,i
CSCCC(NS(=O)(=O)c1ccc(Cl)cc1)C(=O)OCC(=O)c1ccc(F)cc1 (stereo not drawn),i,i,i,i,i,/,/,/,/
NN(CCO)C(=S)Nc1ccc(Cl)cc1,i,i,i,i,i,/,/,/,/
COc1cccc(Nc2ncccc2C(=O)Nc2ccccc2)c1,i,i,i,i,7.6*,i,i,i,i
CCCOc1ccc(OCCCCNC(C)CC)cc1 (stereo not drawn),i,i,i,i,i,/,/,/,/
CC(C)C(O)(c1ccccc1)C(CN1CCOCC1)c1ccccc1 (stereo not drawn),i,i,i,i,8.4*,i,i,i,i
CCC1=NN2C(=N)/C(=C\c3ccc(SCc4ccco4)o3)C(=O)N=C2S1,i,i,i,i,22*,i,i,i,57*
N#CC1=C(N)SC(N)=C(C#N)C1c1ccc(C(F)(F)F)cc1,i,i,i,i,i,/,/,/,/
Cc1cc(C)c(C)c(OCCCCN2CCCCC2)c1,i,i,i,i,i,/,/,/,/
COc1ccccc1NC(=O)c1cc2cc(Br)ccc2cc1O,i,i,i,i,8.4*,16%*,i,i,i
COc1ccc(OCC(=O)Nc2ccccc2-c2ccccc2)cc1,i,i,i,i,12*,i,i,i,i
